The source of these data is ChEMBL document CHEMBL3526077, “Prediction of human metabolism of FK3453 by aldehyde oxidase using chimeric mice transplanted with human or rat hepatocytes” (Drug Metab Dispos, 2012).

In data set [1] the test system is Mus musculus. As to the kind of experiment: Drug metabolism in plasma of chimeric mouse transplanted with human hepatocytes treated with FK3453 at 3 mg/kg, iv as single dose. Type of data set: ADME, organism-based, Hepatocyte. Set-up: dose 3 mg/kg, route intravenous. The gist of the method: (§1)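 Pooled plasma from h-PXB or r-PXB mice after a 3 mg/kg i.v. dose was mixed with an equal volume of acetonitrile and centrifuged. Metabolites were profiled by C18 UPLC with ammonium formate/acetonitrile gradient, UV 254 nm, and Orbitrap MS/MS. Scored as detected or not detected.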

Data set [2] is described as follows: Retention time of the compound by UV/mass spectrometry. Type of data set: physicochemical. A digest of the protocol:
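Retention time on Acquity BEH C18 column (1.7 µm, 2.1×100 mm). Mobile phase 5 mM ammonium formate with 5% acetonitrile against acetonitrile, at 0.2 mL/min. Gradient: 100:0 to 2.5 min, linear to 65:35 by 25 min, 10:90 to 27 min. Detection by UV at 254 nm and MS.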

The test system of data set [3] is Mus musculus. The data set is described as follows: Drug metabolism in plasma of chimeric mouse transplanted with rat hepatocytes treated with FK3453 at 3 mg/kg, iv as single dose. It counts as ADME, organism-based, Hepatocyte. Further details: dose 3 mg/kg, route intravenous. A digest of the protocol:
as §1

Molecules are shown by their SMILES.

`CC(C)n1nc(-c2c(-c3ccccc3)nc(N)[nH]c2=O)ccc1=O`: the Drug metabolism result in data set [1] and in data set [3] was “metabolite_detected” throughout. For the same compound, the Retention_time in data set [2] is recorded as 16.5 min.
